# Data from paper PMC4443790 (Neuron, 2015).
# Entries after “also recorded” stand apart in the source; their conditions may differ.
# Key:
# rat mGlu5 [1] = molecular target: T1, rat mGlu5 (Rattus norvegicus, UniProt P31424); assay: Intracellular Ca2+ mobilization in HEK293A cells stably expressing rat mGlu5; type: cell-based; settings: calcium mobilization
# Summary of the method: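 Stably transfected HEK293A cells expressing rat mGlu5. Test compound added first (30 μM in representative traces), then EC20 and EC80 concentrations of glutamate added in sequence; intracellular calcium mobilization traces recorded.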
# mGlu1,2,3,4,6,7,8 = assay: mGlu subtype selectivity screening; type: cell-based, rat; settings: 10 μM; shift of agonist concentration response curve
# Summary of the method: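 Selectivity across mGlu subtypes: mGlu1 was tested by calcium flux in HEK293 cells stably expressing rat mGlu1. mGlu2, 3, 4, 6, 7 and 8 were each tested by thallium flux through GIRK channels in HEK-293-GIRK cells expressing that subtype.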
# [2] = Rat pharmacokinetics, single oral administration; type: in vivo; settings: p.o., 3 mg/kg
# [3] = In vitro fraction unbound in rat plasma; type: in vitro ADME
# male Lister-hooded rats = assay: Delayed non-matching to position; type: in vivo; settings: Lister-hooded rat, 10-60 mg/kg
# Summary of the method: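 Male Lister-hooded rats (350-450 g), trained to stable accurate performance, received vehicle or test compound (10-60 mg/kg) 60 min before testing. Delays were 1, 10, 20 and 30 sec, with 15 trials each (60 total) and a 45 min maximum per session. Read-outs were proportion of correct responses per delay and trials initiated.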
# [4] = tested on: EPSCNMDA/EPSCAMPA at SC-CA1 synapses; settings: 10 μM
# [5] = Biotransformation in rat hepatocytes; type: in vitro ADME; settings: multiple oxidative pathways
# rats [6] = assay: Amphetamine-induced hyperlocomotion; type: in vivo, rat
# rats [7] = assay: Fluoro-Jade C staining of rat brain; type: in vivo
# [8] = tested on: 66 other receptors and ion channels; assay: Radioligand competition binding panel; settings: 10 μM
# [9] = Brain distribution in vivo after oral administration; settings: rat, 1.5 hr after single p.o. 3, 10, 30, 100 mg/kg
# rat mGlu5 [10] = molecular target: T1, rat mGlu5; assay: mGlu5-mediated ERK1/2 phosphorylation; type: cell-based
# Summary of the method: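 HEK293A cells stably expressing rat mGlu5 were used. Phosphorylated ERK1/2 was measured with an ALPHAScreen-based ERK Surefire assay, both with glutamate added and without added glutamate.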
# [11] = In vitro fraction unbound in rat brain; type: in vitro ADME
# [12] = Satellite PK for Fluoro-Jade studies, repeat oral dosing; type: in vivo; settings: rat, 120 mg/kg p.o. once-daily for 4 days, 75% PEG 400 in water
# Summary of the method: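 Non-fasted male Sprague Dawley rats received 120 mg/kg orally once daily for 4 days in aqueous PEG 400 vehicle. Serial blood samples were taken at 3, 7 and 24 hr post-dose on day 1 and day 4. Plasma concentrations were quantified by LC-MS/MS.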
# rats [13] = assay: MK-801-induced hyperlocomotion; type: in vivo; settings: rat, p.o.
# Summary of the method: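 Male Sprague Dawley rats in an open-field photobeam chamber received vehicle or test compound (10-100 mg/kg, oral, 20% β-cyclodextrin, 3 ml/kg) at t = 30, then MK-801 (0.2 mg/kg s.c. in saline) at t = 60 min. Activity was recorded 60 min more as beam breaks per 5-min bin. AUC from 60 to 120 min gave total ambulations; percent reversal was normalised to vehicle + MK-801; n = 10-12.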
# rats [14] = assay: Sleep-wake electroencephalography; type: in vivo; settings: rat, p.o., 10 mg/kg
# [15] = Rat pharmacokinetics, single intravenous administration; type: in vivo; settings: i.v., 2.5 mg/kg
# [16] = tested on: NMDAR currents in hippocampal CA1 pyramidal cells; assay: Whole-cell recordings of NMDA-evoked currents/responses in CA1 pyramidal cells; parameters: species or system rat; settings: for effect on NMDA-evoked currents when added alone / effect on NMDAR currents in the presence of 3 μM DHPG: 5PAM523 20 μM, VU0409551 10 μM
# [17] = tested on: NMDAR-fEPSP at SC-CA1 synapse; assay: NMDAR-mediated fEPSPs at the SC-CA1 synapse; parameters: species or system rat
# rats [18] = assay: Amphetamine-induced disruption of prepulse inhibition; type: in vivo; settings: rat, 56.6 and 100 mg/kg, 30 min pretreatment
# [19] = tested on: hippocampal Schaffer collateral-CA1 (SC-CA1) synapse; assay: DHPG-induced LTD, fEPSP recordings at hippocampal SC-CA1 synapse; parameters: species or system rat; settings: for fEPSP slope, % of baseline: measured 55 min after washout
# α2A adrenergic receptors = molecular target: T2, α2A adrenergic receptors (Homo sapiens, UniProt P08913); assay: Radioligand competition binding assay; settings: read-out: IC50 at α2A adrenergic receptors
# T2 sequence (P08913 1-465): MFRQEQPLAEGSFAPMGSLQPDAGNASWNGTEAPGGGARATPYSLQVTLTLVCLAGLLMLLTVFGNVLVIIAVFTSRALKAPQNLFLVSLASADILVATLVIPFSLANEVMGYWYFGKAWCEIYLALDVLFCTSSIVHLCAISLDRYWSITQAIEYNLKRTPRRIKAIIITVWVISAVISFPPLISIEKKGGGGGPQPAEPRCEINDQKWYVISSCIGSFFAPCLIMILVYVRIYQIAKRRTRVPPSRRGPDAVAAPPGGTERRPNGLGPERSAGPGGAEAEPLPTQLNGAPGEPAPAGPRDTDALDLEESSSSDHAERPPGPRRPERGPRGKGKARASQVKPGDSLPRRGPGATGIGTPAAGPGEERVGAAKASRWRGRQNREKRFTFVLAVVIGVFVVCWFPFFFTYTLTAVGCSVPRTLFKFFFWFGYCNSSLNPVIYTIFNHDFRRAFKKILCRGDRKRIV
# rats [20] = assay: Behavioral convulsions, modified Racine scale; type: in vivo; settings: rat
# rats [21] = assay: Contextual fear conditioning; type: in vivo; settings: rat, 0.3 - 10 mg/kg, 30 min pretreatment prior to conditioning
# Summary of the method: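 Male Sprague Dawley rats (275-300 g) were dosed orally in 20% β-cyclodextrin (3 ml/kg) 30 min before conditioning. In a chamber scented with 10% vanilla extract, they had 2 min habituation, then one 1 s, 0.5 mA shock-context pairing, and returned home after 45 sec. 24 hr later, freezing was scored blind over 2 min 45 sec in the same context without shock or drug.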
# rats [22] = assay: Novel object recognition; type: in vivo; settings: rat, 1-10 mg/kg, 30 min prior to exposure; significant at 3 and 10 mg/kg
# [23] = molecular target: mGlu5 in rat cortical astrocytes (Rattus norvegicus, UniProt P31424); assay: Glutamate-induced calcium mobilization in cultured rat cortical astrocytes; type: cell-based
# [24] = tested on: hippocampal SC-CA1 synapse; assay: Theta burst stimulation-induced LTP at the SC-CA1 synapse; parameters: species or system rat; settings: 1 μM VU0092273 for 20 min then threshold TBS, 35 min after stimulation
# Summary of the method: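 Threshold LTP was induced with one theta-burst train: nine bursts of four pulses at 100 Hz, 230 ms interburst interval. fEPSP slope was quantified 35 min after TBS.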
# [25] = rat, 3-100 mg/kg, 30 min pretreatment, amphetamine 1 mg/kg s.c.
# [26] = operational model of allosterism, pERK1/2
# T1 sequence (P31424 21-1203): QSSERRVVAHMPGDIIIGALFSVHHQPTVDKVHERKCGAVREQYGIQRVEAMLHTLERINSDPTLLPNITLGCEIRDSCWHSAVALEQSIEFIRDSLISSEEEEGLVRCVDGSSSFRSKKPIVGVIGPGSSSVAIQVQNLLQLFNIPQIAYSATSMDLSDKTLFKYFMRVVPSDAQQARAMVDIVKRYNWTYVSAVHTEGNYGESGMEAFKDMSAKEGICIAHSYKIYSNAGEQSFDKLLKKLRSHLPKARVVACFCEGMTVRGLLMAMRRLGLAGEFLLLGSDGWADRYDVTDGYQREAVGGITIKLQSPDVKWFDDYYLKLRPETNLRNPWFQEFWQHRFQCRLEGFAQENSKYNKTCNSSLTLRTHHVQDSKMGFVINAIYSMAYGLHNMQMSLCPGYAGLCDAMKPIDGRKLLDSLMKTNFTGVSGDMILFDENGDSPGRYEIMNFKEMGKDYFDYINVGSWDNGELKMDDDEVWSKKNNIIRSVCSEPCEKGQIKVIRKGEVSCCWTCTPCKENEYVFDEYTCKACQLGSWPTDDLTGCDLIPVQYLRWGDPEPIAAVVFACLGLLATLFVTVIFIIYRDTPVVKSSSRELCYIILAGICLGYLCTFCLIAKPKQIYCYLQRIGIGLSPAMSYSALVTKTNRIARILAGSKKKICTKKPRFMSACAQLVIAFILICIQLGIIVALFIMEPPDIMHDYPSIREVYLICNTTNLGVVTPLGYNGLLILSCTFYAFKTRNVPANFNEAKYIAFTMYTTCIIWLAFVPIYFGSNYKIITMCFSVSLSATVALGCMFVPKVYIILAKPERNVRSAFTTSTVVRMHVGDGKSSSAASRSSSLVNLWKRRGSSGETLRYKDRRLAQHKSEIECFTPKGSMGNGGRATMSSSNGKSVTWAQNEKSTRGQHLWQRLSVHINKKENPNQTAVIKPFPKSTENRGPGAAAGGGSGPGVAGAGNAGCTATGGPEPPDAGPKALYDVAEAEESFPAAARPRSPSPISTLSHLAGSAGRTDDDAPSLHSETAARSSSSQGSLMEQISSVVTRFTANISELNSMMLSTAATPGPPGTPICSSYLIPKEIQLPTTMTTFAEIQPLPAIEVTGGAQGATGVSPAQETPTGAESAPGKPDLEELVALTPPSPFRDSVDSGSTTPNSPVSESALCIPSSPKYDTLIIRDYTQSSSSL
# Chain of mGlu5 in rat cortical astrocytes (P31424 21-1203): as above
smiles,measurement,setting,value
O=C(c1ccc(F)cc1)N1CCc2nc(COc3ccccc3)oc2C1 [VU0409551],intrinsic agonist activity,rat mGlu5 [1],did not possess intrinsic agonist activity
same,effect at the other mGlu receptor subtypes,"mGlu1,2,3,4,6,7,8",no effect; also recorded: did not shift the agonist concentration response curve
same,area-under-the-curve from 0-last (AUC0-last),[2],2.9 µM·h
same,oral bioavailability (%F),[2],63%
same,fraction unbound in rat plasma (fup),[3],0.07
same,total number of trials initiated,male Lister-hooded rats; 60 min pretreatment,no change
same,proportion of correct responses at a 10 and 20 sec delay,male Lister-hooded rats; 60 min pretreatment (60 mg/kg),increased
same,effect on EPSCNMDA/EPSCAMPA ratio when applied alone,[4],had no effects
same,turnover in rat hepatocytes,[5],moderate turnover
same,maximum reversal of amphetamine-induced hyperlocomotion,"rats [6]; rat, 3-100 mg/kg",78.1%
same,"ED50, reversal of amphetamine-induced hyperlocomotion",rats [6]; [25],5.9 mg/kg
same,"MED, reversal of amphetamine-induced hyperlocomotion",rats [6]; [25],3 mg/kg
same,EC50,"rats [6]; read-out: in vivo EC50 for reversal of AHL, terminal (1.5 hr) unbound brain concentration, individual animal concentration-efficacy data from all dose groups",0.097 µM
same,Emax for reversal of AHL,rats [6]; unbound brain concentration-efficacy analysis,82%
same,FJC staining,"rats [7]; 360 mg/kg, once daily for 1 month, unpublished findings",can induce FJC staining
same,FJC staining,"rats [7]; rat, 120 mg/kg p.o. daily for four consecutive days, 24 hr after last dose",did not induce
same,activity at 66 other receptors and ion channels,[8],no activity
same,brain to plasma Kp,[9],2.3
same,"unbound brain to plasma Kp (Kp,uu)",[9],1.3
same,pERK1/2 agonist activity,rat mGlu5 [10]; absence of added glutamate,increased pERK1/2 in the absence of added glutamate; also recorded: robust agonist activity
same,glutamate-induced phosphorylation of ERK1/2,rat mGlu5 [10]; mGlu5-expressing cells,potentiated
same,agonist efficacy τB,rat mGlu5 [10]; [26],1.04
same,cooperativity β with glutamate,rat mGlu5 [10]; [26],1.43
same,brain to plasma partition coefficient (Kp) at unrestricted equilibrium ([fup]/[fubr]),[11]; from in vitro fup and fubr,1.8
same,fraction unbound in rat brain (fubr),[11]; in vitro,0.04
same,AUC0-last day 1,[12],96 µM·h
same,AUC0-last day 4,[12],95 µM·h
same,"minimal effective dose (MED), reversal of MK-801-induced hyperlocomotion","rats [13]; 10-100 mg/kg, 30 min pretreatment, MK-801 0.2 mg/kg s.c.",10 mg/kg
same,maximum reversal of MK-801-induced hyperlocomotion,rats [13]; highest dose 100 mg/kg,49.7%
same,duration of decreased time asleep post-administration,rats [14],2 h
same,clearance from plasma (CLp),[15],33 mL/min/kg
same,half-life (t1/2),[15],3.9 h
same,volume of distribution at steady-state (Vss),[15],9.6 L/kg
same,effect on 3 μM DHPG-induced depolarization or increase in NMDAR response,[16]; current clamp,did not potentiate
same,effect on NMDA-evoked responses when applied alone,[16]; current clamp,had no effect
same,effect on NMDA-evoked currents when added alone,[16]; voltage clamp,had no effect
same,effect on NMDAR currents in the presence of 3 μM DHPG,[16]; voltage clamp,had no effect
same,effect on NMDAR-fEPSP slope,[17],had no effect
same,amphetamine-induced disruptions in PPI,rats [18],reversed
same,"fEPSP slope, % of baseline",[19]; 10 μM VU0409551 plus 25 μM DHPG,43.7% ± 4.6%
same,effect on fEPSP slope when applied alone,"[19]; VU0409551 alone, transient, returned to baseline within 10 min of washout",slight depression in the fEPSP slope
same,IC50,α2A adrenergic receptors,8.9 µM
same,behavioral convulsions,"rats [20]; repeated once-daily 450 mg/kg over 14 days, data not shown",did not induce behavioral convulsions
same,acquisition of fear memory assessed 24 hr later,rats [21],significantly enhanced
same,recognition memory in the novel object recognition task,rats [22],dose-dependent increase
same,intrinsic agonist activity,[23]; cultured rat cortical astrocytes,no intrinsic agonist activity
same,maximum glutamate response,[23]; rat cortical astrocytes,79.5%
"Cc1nc(C#Cc2cccnc2)cs1 [MTEP, reference compound]",effect on reversal of AHL by VU0409551,rats [6]; data not shown,blocked
"N[C@H](C(=O)O)c1cc(O)cc(O)c1 [DHPG, reference compound]",effect of DHPG on inward currents evoked by NMDA,"[16]; voltage clamp, DHPG at different concentrations",concentration-dependent increase in inward currents
same,"fEPSP slope, % of baseline",[19]; 25 μM DHPG for 10 min,78.9% ± 5.7%
same,"fEPSP slope, % of baseline",[19]; 75 μM DHPG for 10 min,54.9% ± 5.3%
O=C(c1ccc(C#Cc2ccccc2)cc1)N1CCC(O)CC1 [VU0092273],effect on fEPSP slope in response to threshold TBS,[24],significant potentiation
"C[C@@H](NC(=O)c1ccc(C#Cc2cccc(F)c2)cn1)C(C)(C)O [VU0424465, reference compound]",FJC-positive neurons in the auditory cortex and adjacent cortical regions,"rats [7]; rat, single dose 3 mg/kg i.p., 24 hr after dose",induced cell death
same,behavioral convulsions (Racine scale),rats [20]; VU0424465 3 mg/kg,induced behavioral convulsions
"C[C@@H]1CC[C@H](c2noc(-c3ccc(F)cn3)n2)CN1C(=O)c1ccc(F)cc1 [5PAM523, reference compound]",effect on NMDA-evoked currents when added alone,[16]; voltage clamp,had no effect
same,effect on NMDAR currents in the presence of 3 μM DHPG,[16]; voltage clamp,potentiated
same,behavioral convulsions (Racine scale),rats [20]; 5PAM523 56.6 mg/kg,induced behavioral convulsions
"Cc1cccc(C#Cc2ccccc2)n1 [MPEP, 2-methyl-6-(phenylethynyl)-pyridine, reference compound]",effect on VU0409551 potentiation of glutamate-induced calcium mobilization,[23]; MPEP 10 μM,blocked
